From ChEMBL document CHEMBL1817649, “Structure-guided design and synthesis of P1' position 1-phenylcycloalkylamine-derived pentapeptidic BACE1 inhibitors” (Bioorg Med Chem, 2011)
pIC50: −log10 of the molar value.

Columns and labels:
[1] = target: T1, Beta-secretase 1 (Homo sapiens, UniProt P56817); assay: Inhibition of human recombinant BACE1 at 2 uM by FRET assay
Outline: (§1)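 Single-point screen of BACE1 inhibition, run first at the higher concentration and then at the lower one. Read-out is percent inhibition.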

[2] = target: T1, Beta-secretase 1; assay: Inhibition of human recombinant BACE1 by FRET assay
[3] = target: T1, Beta-secretase 1; assay: Inhibition of human recombinant BACE1 at 0.2 uM by FRET assay; outline: as §1

T1 sequence (P56817 whole entry): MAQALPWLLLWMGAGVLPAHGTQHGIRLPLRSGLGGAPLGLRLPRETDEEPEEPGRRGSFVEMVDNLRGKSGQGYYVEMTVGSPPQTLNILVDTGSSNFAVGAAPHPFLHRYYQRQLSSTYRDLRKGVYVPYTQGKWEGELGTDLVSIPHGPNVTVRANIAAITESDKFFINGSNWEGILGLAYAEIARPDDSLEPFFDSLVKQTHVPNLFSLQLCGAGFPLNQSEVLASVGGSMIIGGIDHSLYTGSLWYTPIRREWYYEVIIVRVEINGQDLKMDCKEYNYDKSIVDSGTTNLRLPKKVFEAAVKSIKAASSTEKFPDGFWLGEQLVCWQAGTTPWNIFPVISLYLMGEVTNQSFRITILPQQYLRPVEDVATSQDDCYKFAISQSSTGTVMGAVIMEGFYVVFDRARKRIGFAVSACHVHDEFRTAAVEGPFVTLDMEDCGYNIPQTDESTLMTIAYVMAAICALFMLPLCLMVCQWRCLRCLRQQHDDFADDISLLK

Row | inhibition [1] [%] | pIC50 [2] | inhibition [3] [%] | SMILES
1 | 86 | – | 43 | CC(C)C[C@H](NC(=O)[C@@H](NC(=O)[C@@H](N)CNC(=O)c1cc(O)ccc1O)C(C)C)C(=O)N[C@@H](Cc1ccccc1)[C@@H](O)C(=O)NC1(c2ccccc2)CCCCC1
2 | 90 | – | 58 | CC(C)C[C@H](NC(=O)[C@@H](NC(=O)[C@@H](N)CNC(=O)c1cc(O)ccc1O)C(C)C)C(=O)N[C@@H](Cc1ccccc1)[C@@H](O)C(=O)NC1(c2ccccc2)CCCC1
3 | 87 | – | 44 | CC(C)C[C@H](NC(=O)[C@@H](NC(=O)[C@@H](N)CNC(=O)c1cc(O)ccc1O)C(C)C)C(=O)N[C@@H](Cc1ccccc1)[C@@H](O)C(=O)N[C@H](C)c1ccccc1
4 | 89 | – | 49 | CC(C)[C@H](NC(=O)[C@@H](N)CNC(=O)c1cc(O)ccc1O)C(=O)N[C@@H](CC1CCCCC1)C(=O)N[C@@H](Cc1ccccc1)[C@@H](O)C(=O)NC(C)(C)c1ccccc1
5 | 88 | – | 44 | CC(C)C[C@H](NC(=O)[C@@H](NC(=O)[C@@H](N)CNC(=O)c1cc(O)ccc1O)C(C)C)C(=O)N[C@@H](Cc1ccccc1)[C@@H](O)C(=O)NC(C)(C)c1ccccc1
6 | 88 | – | 47 | CC(C)C[C@H](NC(=O)[C@@H](NC(=O)[C@@H](N)CNC(=O)c1cc(O)ccc1O)C(C)C)C(=O)N[C@@H](Cc1ccccc1)[C@@H](O)C(=O)N[C@@H](C)c1ccccc1
7 | 98 | 7.57 | 83 | CC(C)C[C@H](NC(=O)[C@@H](NC(=O)[C@@H](N)CNC(=O)c1[nH]c(=O)[nH]c(=O)c1F)C(C)C)C(=O)N[C@@H](Cc1ccccc1)[C@@H](O)C(=O)NC(C)(C)c1ccccc1

Second part, the molecule before the results:

Row | SMILES | inhibition [1] [%] | pIC50 [2] | inhibition [3] [%]
8 | CC(C)[C@H](NC(=O)[C@@H](N)CNC(=O)c1[nH]c(=O)[nH]c(=O)c1F)C(=O)N[C@@H](CC1CCCCC1)C(=O)N[C@@H](Cc1ccccc1)[C@@H](O)C(=O)N[C@@H](C)c1ccccc1 | 98 | 7.62 | 80
9 | CC(C)[C@H](NC(=O)[C@@H](N)CNC(=O)c1[nH]c(=O)[nH]c(=O)c1F)C(=O)N[C@@H](CC1CCCCC1)C(=O)N[C@@H](Cc1ccccc1)[C@@H](O)C(=O)NC1(c2ccccc2)CCN(Cc2ccccc2)CC1 | 95 | – | 64
10 | CC(C)[C@H](NC(=O)[C@@H](N)CNC(=O)c1cc(O)ccc1O)C(=O)N[C@@H](CC1CCCCC1)C(=O)N[C@@H](Cc1ccccc1)[C@@H](O)C(=O)NC1(c2ccccc2)CCCCC1 | 87 | – | 46
11 | CC(C)[C@H](NC(=O)[C@@H](N)CNC(=O)c1cc(O)ccc1O)C(=O)N[C@@H](CC1CCCCC1)C(=O)N[C@@H](Cc1ccccc1)[C@@H](O)C(=O)NC1(c2ccccc2)CCN(Cc2ccccc2)CC1 | 57 | – | –
12 | CC(C)[C@H](NC(=O)[C@@H](N)CNC(=O)c1[nH]c(=O)[nH]c(=O)c1F)C(=O)N[C@@H](CC1CCCCC1)C(=O)N[C@@H](Cc1ccccc1)[C@@H](O)C(=O)NC(C)(C)c1ccccc1 | 98 | 7.50 | 78
13 | CC(C)C[C@H](NC(=O)[C@@H](NC(=O)[C@@H](N)CNC(=O)c1[nH]c(=O)[nH]c(=O)c1F)C(C)C)C(=O)N[C@@H](Cc1ccccc1)[C@@H](O)C(=O)NC1(c2ccccc2)CCCCC1 | 98 | 7.61 | 85
14 | CC(C)[C@H](NC(=O)[C@@H](N)CNC(=O)c1[nH]c(=O)[nH]c(=O)c1F)C(=O)N[C@@H](CC1CCCCC1)C(=O)N[C@@H](Cc1ccccc1)[C@@H](O)C(=O)N[C@H](C)c1ccccc1 | 98 | 7.40 | 79
15 | CC(C)[C@H](NC(=O)[C@@H](N)CNC(=O)c1[nH]c(=O)[nH]c(=O)c1F)C(=O)N[C@@H](CC1CCCCC1)C(=O)N[C@@H](Cc1ccccc1)[C@@H](O)C(=O)NC1(c2ccccc2)CCCCC1 | 97 | 7.39 | 77
16 | CC(C)C[C@H](NC(=O)[C@@H](NC(=O)[C@@H](N)CNC(=O)c1[nH]c(=O)[nH]c(=O)c1F)C(C)C)C(=O)N[C@@H](Cc1ccccc1)[C@@H](O)C(=O)NC1(c2ccccc2)CCN(Cc2ccccc2)CC1 | 93 | – | 59
17 | CC(C)[C@H](NC(=O)[C@@H](N)CNC(=O)c1cc(O)ccc1O)C(=O)N[C@@H](CC1CCCCC1)C(=O)N[C@@H](Cc1ccccc1)[C@@H](O)C(=O)NC1(c2ccccc2)CCCC1 | 89 | – | 58
18 | CC(C)C[C@H](NC(=O)[C@@H](NC(=O)[C@@H](N)CNC(=O)c1[nH]c(=O)[nH]c(=O)c1F)C(C)C)C(=O)N[C@@H](Cc1ccccc1)[C@@H](O)C(=O)N[C@H](C)c1ccccc1 | 98 | 7.46 | 81
19 | CC(C)[C@H](NC(=O)[C@@H](N)CNC(=O)c1cc(O)ccc1O)C(=O)N[C@@H](CC1CCCCC1)C(=O)N[C@@H](Cc1ccccc1)[C@@H](O)C(=O)N[C@@H](C)c1ccccc1 | 89 | – | 54
20 | CC(C)[C@H](NC(=O)[C@@H](N)CNC(=O)c1[nH]c(=O)[nH]c(=O)c1F)C(=O)N[C@@H](CC1CCCCC1)C(=O)N[C@@H](Cc1ccccc1)[C@@H](O)C(=O)NC1(c2ccccc2)CCCC1 | 98 | 7.54 | 84
21 | CC(C)[C@H](NC(=O)[C@@H](N)CNC(=O)c1cc(O)ccc1O)C(=O)N[C@@H](CC1CCCCC1)C(=O)N[C@@H](Cc1ccccc1)[C@@H](O)C(=O)N[C@H](C)c1ccccc1 | 88 | – | 51
22 | CC(C)C[C@H](NC(=O)[C@@H](NC(=O)[C@@H](N)CNC(=O)c1[nH]c(=O)[nH]c(=O)c1F)C(C)C)C(=O)N[C@@H](Cc1ccccc1)[C@@H](O)C(=O)N[C@@H](C)c1ccccc1 | 99 | 7.69 | 83
23 | CC(C)C[C@H](NC(=O)[C@@H](NC(=O)[C@@H](N)CNC(=O)c1cc(O)ccc1O)C(C)C)C(=O)N[C@@H](Cc1ccccc1)[C@@H](O)C(=O)NC1(c2ccccc2)CCN(Cc2ccccc2)CC1 | 59 | – | –
24 | CC(C)C[C@H](NC(=O)[C@@H](NC(=O)[C@@H](N)CNC(=O)c1[nH]c(=O)[nH]c(=O)c1F)C(C)C)C(=O)N[C@@H](Cc1ccccc1)[C@@H](O)C(=O)NC1(c2ccccc2)CCCC1 | 99 | 7.94 | 86
